TRPC4 block – blocks the mouse TRPC4 cation channel. Q9QUQ5. 300,000 compounds, 0.39% hits. B-score at 10 µM. HEK293 TRPC4beta/mu-opioid, DAMGO-evoked Fluo4 calcium flux; hits give low values;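 active means B-score over 3 SD under the library average, no early fluorescence shift, positive overall ratio signal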
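Assay system: TRPC4beta/mu-opioid receptor HEK293 cell line; compound dosing: single concentration per test compound; detection: Fluo4 Ca2+ flux fluorescence; evaluation: per-well B score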
TRPC4 agonist – activators of mouse TRPC4 channel. HEK293 TRPC4beta/mu-opioid, Fluo4 calcium fluorescence; hits give high values. B-score at 10 µM. 310,000 compounds, 0.49% hits;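 active means B-score above 5 SD of library B-scores, and initial fluorescence ratio not above library mean plus 5 SD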;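 further: positive B-score marks a calcium rise read as TRPC4 activation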
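Incubation: 45 min room-temperature Fluo4 loading, 110 s read / System: HEK293 cells stably co-expressing mouse TRPC4beta and mu-opioid receptor / Signal: Fluo4 fluorescence, kinetic / Control set: buffer (low) and maximal DAMGO (high) / Measure: integrated baseline-normalised fluorescence ratio, converted to per-well B score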
TRPC6 activator – activates the mouse TRPC6 cation channel; 310,000 compounds, 0.13% hits; HEK293-TRPC6 membrane potential dye fluorescence; hits give high values; Q61143; B-score at 10 µM;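 active means B-score of the integrated fluorescence ratio above library mean plus 3 SD, and starting fluorescence ratio within library mean plus 5 SD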;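 further: higher score means more depolarization so channel activation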
TRPC4 potent – TRPC4 (mouse) allosteric potentiation; B-score at 10 µM; Q9QUQ5; 310,000 compounds, 0.42% hits; HEK293 TRPC4beta/mu-opioid, DAMGO EC20, Fluo-4 Ca2+ flux; hits give high values;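 active means B-score of calcium response area above 5 SD of library B-scores, with initial fluorescence ratio within 5 SD of library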;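 further: B-score of integrated fluorescence ratio over time as area under calcium response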
TRPC6 inhibitor – blocks the mouse TRPC6 cation channel | B-score at 10 µM | HEK293-TRPC6, membrane potential dye, ACh-evoked depolarization; hits give low values | 310,000 compounds, 1.1% hits | AID 2553;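 active means B-score under library mean minus 3 SD, initial fluorescence not abnormally high, positive integrated signal ratio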;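 further: B-score derived from integrated fluorescence ratio over the kinetic read; more negative B-score means stronger inhibition of depolarization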
* marks the source's active call; other numbers are inactive results; i = inactive; . = not tested or not shown. In the library only some 2.3% were active in any assay of this set; here they are far more common.

SMILES	TRPC4 block	TRPC4 agonist	TRPC6 activator	TRPC4 potent	TRPC6 inhibitor
Cc1cc(-c2ccccc2)nc2cc(C(=O)NCc3ccco3)nn12	i	i	i	i	i
COc1ccc(N2CCN(C(=O)c3ccc(F)cc3)CC2)c([N+](=O)[O-])c1	i	i	i	i	i
C=CCNCCCCOc1cccc(Br)c1	i	i	i	13*	i
CN1CCCC(OC(=O)c2ccccc2F)C1 (stereo not drawn)	i	i	i	i	i
COc1ccc(C(=O)N[C@H](C(=O)OCc2nc3ccsc3c(=O)[nH]2)C(C)C)cc1	i	i	i	i	i
COc1ccc2c(C)cc(N3CCN(Cc4ccccc4)CC3)nc2c1	i	i	i	i	i
Cc1cc(Cl)c(OCCCN(C)C)c(Br)c1	i	i	i	i	i
Cc1c(C(=O)NC(=S)Nc2ccc(N3CCOCC3)cc2)cccc1[N+](=O)[O-]	i	i	i	i	i
COc1ccccc1C(=O)NNC(=S)NC(=O)c1sc2ccccc2c1Cl	-8*	48*	i	i	i
C=CCNC(=O)c1ccc(Cn2cc(C(F)(F)F)ccc2=O)cc1	i	i	i	i	i
Cc1cc(Cl)cc(C)c1OCCCCn1ccnc1	i	106*	i	i	i
Cc1ccc(-n2c(-c3ccccc3)c[n+]3c2CCc2ccccc2-3)c(C)c1	i	i	i	i	-5.5*
CCc1ccc(-c2cc(C)no2)cc1S(=O)(=O)N1CCN(C(=O)c2ccco2)CC1	i	i	i	i	i
CS(=O)(=O)c1[nH]nc(-c2cccc(Cl)c2)c1C#N	i	i	i	i	i
CCOC(=O)N1CCC(NC(=O)CSCc2nc(-c3ccc(OCC)cc3)oc2C)CC1	i	i	i	i	i
CC1CCc2nc3sc4c(c3c(N)c2C1)CCCC4 (stereo not drawn)	i	i	i	i	i
OCCN(CC#CC(O)(c1ccccc1)C1CCCCC1)CCO (stereo not drawn)	i	i	i	i	i
CC1CC(C)CN(CCCNS(=O)(=O)c2ccc3c(c2)oc(=O)n3C)C1 (stereo not drawn)	i	49*	i	i	i
CC1(C)c2[nH]c3ccccc3c2C[C@@H]2C(=O)N(Cc3ccccc3)C(=O)N21	i	i	i	i	i
CC(=O)n1cc(N(C(=O)CCl)c2ccc([N+](=O)[O-])cc2)c2ccccc21	i	i	i	i	i
COc1ccccc1/C=C1\SC(=O)N(CC(=O)N(C)C2CCS(=O)(=O)C2)C1=O (stereo not drawn)	i	i	i	i	i
CC1CC(C)CN(CCCNC(=O)COc2cc(=O)n(C)c3ccccc23)C1 (stereo not drawn)	i	85*	i	10*	i
Cn1c(=O)c2ncn(CC(=O)N/N=C/c3ccco3)c2n(C)c1=O	i	i	i	i	i
O=C1CCN(Cc2ccccc2)CCN1[C@H](COc1ccccc1)Cc1ccccc1	.	65*	i	i	i
N#Cc1cccc2c1-c1ccccc1/C2=N/NC(N)=O	-6*	i	i	i	i
SMILES	TRPC4 block	TRPC4 agonist	TRPC6 activator	TRPC4 potent	TRPC6 inhibitor
Cn1nc(-c2ccc(Cl)cc2)cc1NC(=O)CSCC(=O)O	i	i	i	i	i
Oc1ccc(-c2csc(-c3ccccc3)n2)cc1O	-6*	i	i	i	i
CC1Cc2ccccc2N1C(=O)CSc1nc2c(c(=O)n(C)c(=O)n2C)n1Cc1ccc(F)cc1 (stereo not drawn)	i	i	i	49*	i
CCOc1cccc2sc(N(CCCN(C)C)C(=O)c3ccc(S(=O)(=O)N(CC)Cc4ccccc4)cc3)nc12	i	i	i	i	i
C/C(=N\N1CCN(C)CC1)c1ccc(OC(F)F)cc1	i	i	i	i	i
c1ccc(CCNc2ncnc3sccc23)nc1	i	51*	i	i	i
CCOC(=O)c1sc2nc(C)nc(NCCc3ccccn3)c2c1C	i	i	i	i	i
COc1cc(NC(C)CCCN)c2ncccc2c1 (stereo not drawn)	i	181*	i	i	i
Cc1cccc(NC(=S)NC2CC3CCC(C2)N3Cc2ccco2)c1C (stereo not drawn)	i	i	i	i	i
O=C(NCc1ccc(F)cc1)C1CC(=O)N(C2CCCCC2)C1 (stereo not drawn)	i	i	i	i	i
Cc1nn(Cc2ccccc2)c(Cl)c1C(=O)NCc1ccco1	i	i	i	i	i
O=C(Cc1ccccc1[N+](=O)[O-])OCc1cccc([N+](=O)[O-])c1	-6*	i	i	i	i
COC(=O)CSc1nc2ccccn2c(=O)c1C=O	-6*	i	i	i	i
O=C(COc1ccc(S(=O)(=O)N2CCCC2)cc1Cl)N1CCN(c2ccccc2)CC1	i	i	i	10*	i
Cc1ccc2nc(SC(C)C(=O)N3CCOCC3)[nH]c2c1 (stereo not drawn)	i	i	i	i	i
Cc1cccc(/C(N)=N/OC(=O)COc2ccc(Cl)cc2)c1	i	i	i	i	i
CC1Oc2ccccc2C=C1/C=N/Nc1ccc(C(=O)O)cc1 (stereo not drawn)	-5*	i	i	i	i
O=C(CCN1CCN(CCO)CC1)Nc1ccc(OCc2ccccc2)cc1	i	i	i	i	i
CCOCCSC1=C(C#N)C(c2cccs2)C(C(C)=O)=C(C)N1 (stereo not drawn)	-6*	i	i	i	i
COC(=O)c1cccc(Nc2c3c(nc4ccccc24)CCC3)c1	-7*	i	i	i	i
CC1CCCCC1NC(=O)c1cc2ccccc2o1 (stereo not drawn)	i	i	i	30*	i
Cc1ccccc1-c1nc(CS(=O)(=O)CC(=O)NCCCN2CC(C)CC(C)C2)c(C)o1 (stereo not drawn)	i	66*	i	i	i
CC1(C)C(=O)Nc2ccccc2N1C(=O)COC(=O)C1CCCCC1	i	i	i	10*	i

Screens: PubChem BioAssay, Johns Hopkins Ion Channel Center
